Screening results deposited in PubChem by several laboratories.
Most compounds without a hit are left out; they make up all but 4.4% or so of the library.
AHR activator – human AHR activation; AHR-responsive luciferase reporter cells, luminescence; activation, % at 5 µM; P35869; 320,000 compounds, 2.5% hits; in the data active means activation above about 47%;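 further: 0% = vehicle wells and 100% = reference agonist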
Target sequence (P35869 whole entry, looked up): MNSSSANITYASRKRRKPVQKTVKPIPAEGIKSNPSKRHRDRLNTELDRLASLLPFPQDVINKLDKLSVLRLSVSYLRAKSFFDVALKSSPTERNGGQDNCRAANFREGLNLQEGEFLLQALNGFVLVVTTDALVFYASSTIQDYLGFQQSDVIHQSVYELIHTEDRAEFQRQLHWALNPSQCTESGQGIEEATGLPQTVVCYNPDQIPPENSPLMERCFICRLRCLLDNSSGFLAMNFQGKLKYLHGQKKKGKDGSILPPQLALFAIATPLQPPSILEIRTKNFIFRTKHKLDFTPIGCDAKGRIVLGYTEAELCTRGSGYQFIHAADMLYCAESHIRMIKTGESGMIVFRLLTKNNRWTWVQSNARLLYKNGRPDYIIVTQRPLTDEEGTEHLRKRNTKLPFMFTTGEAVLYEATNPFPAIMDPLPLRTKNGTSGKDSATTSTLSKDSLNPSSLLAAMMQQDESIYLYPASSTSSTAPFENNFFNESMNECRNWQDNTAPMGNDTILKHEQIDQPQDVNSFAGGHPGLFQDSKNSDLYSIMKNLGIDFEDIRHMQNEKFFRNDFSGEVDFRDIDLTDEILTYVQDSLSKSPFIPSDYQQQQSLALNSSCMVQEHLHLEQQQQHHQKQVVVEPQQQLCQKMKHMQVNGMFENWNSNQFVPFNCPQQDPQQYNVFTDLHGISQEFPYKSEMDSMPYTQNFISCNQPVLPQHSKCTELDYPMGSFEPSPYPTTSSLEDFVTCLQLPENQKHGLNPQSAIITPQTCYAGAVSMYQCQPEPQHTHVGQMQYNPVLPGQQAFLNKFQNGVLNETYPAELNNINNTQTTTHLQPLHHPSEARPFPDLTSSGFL
TbMetRS inhib – Trypanosoma brucei MetRS inhibition | purified T. brucei MetRS, ATP depletion, Kinase-Glo luminescence | 360,000 compounds, 0.4% hits | inhibition, % at 11.9 µM;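 active means inhibition above a per-plate cutoff of the control wells' mean inhibition plus 3 SD, cut at about 5.5% in these data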;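 further: 0% = DMSO wells median and 100% = median of wells with control inhibitor compound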
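Material – parasite MetRS enzyme · Medium – HEPES-MgCl2-KCl buffer plus DTT, spermine, BSA, pyrophosphatase · Reagent – ATP, methionine and E. coli bulk tRNA substrates · Times – 15 min enzyme-compound preincubation, 2 h reaction, 10 min detection, 25 °C · Measured by – luminescence of leftover ATP · Evaluation – percent inhibition relative to median high and low control wells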
AI-2 QS mod – modulates the Vibrio harveyi AI-2 quorum sensing system | AID 2094 | Vibrio harveyi JMH597 AI-2 luminescence/OD600 ratio, 9 h; stronger effect = lower value; strain lacks LuxN and CqsS sensors; 0 = neutral-control median | activity change, % at 7.5 µM | 300,000 compounds, 0.4% hits; in the data active means activity change below about -75%, passing the limit was not always enough; inconclusive means no clear call, values can overlap the other calls;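 further: luminescence divided by OD600 gain over 9 h not by final OD600 alone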
HTR2A ag – agonists of mouse serotonin 5-HT2A receptor (HTR2A) | 360,000 compounds, 0.66% hits | P35363 | CHO-K1 mHTR2A beta-arrestin complementation, luminescence; percent of 30 µM serotonin response | activation, % at 7.6 µM;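 active means activation above a run cutoff, the mean activation of all tested compounds plus 3 SD, cut at about 14% in these data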;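 further: 0% = plate median of compound wells and 100% = 30 µM serotonin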
bovine MsrA act – activators of bovine methionine sulfoxide reductase A; purified bovine MsrA, absorbance read-out; activation, % at 10.6 µM; 360,000 compounds, 0.3% hits; AID 602163; in the data active means activation above about 7.5%;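 further: 0% = vehicle and 100% = reference activator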
MsrA inh – bovine MsrA inhibition; purified bovine MsrA, absorbance read-out; inhibition, % at 15.5 µM; 360,000 compounds, 0.75% hits; in the data active means inhibition above about 4.5%;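 further: 0% = vehicle wells with enzyme and 100% = reference inhibitor wells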
OPRM1 ag – activates human mu opioid receptor in HTR2A counterscreen; shares compounds with HTR2A ag; U2OS OPRM1 beta-arrestin PathHunter, luminescence; DMSO 0%, DAMGO 9.3 µM 100%; activation, % at 9.3 µM; 2,300 compounds, 5.3% hits; AID 624380;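 active means mean activation above the mean of DMSO-only wells plus 3 SD, cut at about 0.5% in these data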
m5-HT2A ag conf – confirmation of mouse HTR2A serotonin receptor agonists; shares compounds with HTR2A ag; CHO-K1 PathHunter beta-arrestin recruitment, luminescence; DMSO 0%, 30 µM serotonin 100%; activation, % at 7.6 µM; 2,300 compounds, 19% hits;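 active means mean activation across triplicates above the hit threshold derived in the original primary screen, cut at about 15% in these data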
* marks the source's active call; other numbers are inactive results; ? = inconclusive; · = not tested or not shown; ! = a repeat was not active.

SMILES | AHR activator | TbMetRS inhib | AI-2 QS mod | HTR2A ag | bovine MsrA act | MsrA inh | OPRM1 ag | m5-HT2A ag conf
CCCC1=[N+](CC)CCn2c(C)ccc21 | -1 | 0 | 11 | -3 | -6 | 4 | · | ·
O=C(NCc1ccc2c(c1)OCO2)C1CCC(CNc2c(N3CCCC3)c(=O)c2=O)CC1 (centres undefined) | 1 | 0 | 13 | 14* | -3 | 0 | 0 | -2
COC(=O)NCCc1cc(OC)c(OC)cc1S(=O)(=O)N1CC(=O)Nc2ccccc21 | 12 | 0 | 21 | 15* | -4 | 0 | 0 | -1
C#CCOCCOCCOCCNc1nc(N2CCN(C(=O)CCCCCCCCCCNC(=O)[C@H]([C@@H](C)CC)n3cc(CCCCN=C(N)N)nn3)CC2)nc(N2CCN(C(=O)CCCCCCCCCCNC(=O)[C@H]([C@@H](C)CC)n3cc(CCCCN=C(N)N)nn3)CC2)n1 | -1 | · | · | · | · | · | · | ·
O=C1C=C(c2ccc(-c3ccccc3)c(F)c2)C[C@@H](c2ccc(F)cc2)C1 | 0 | 0 | · | 2 | -5 | 1 | · | ·
Cc1ccc2c(cnn2C(=O)CCC(=O)NCc2ccccc2Cl)c1 | 0 | -1 | 17 | 19* | -3 | -1 | 0 | -1
NC(=O)Cn1nc(C(F)(F)F)c2c1CCCC2 | 0 | -1 | 24 | 40* | -4 | 0 | 0 | -3
COC(=O)c1ccccc1NC(=O)N1CCN(S(=O)(=O)c2ccc(Cl)cc2)CC1 | 0 | 0 | 1 | 17* | 1 | 0 | -1 | -3
CCCCn1c(N)c(N(CCC(C)C)C(=O)c2ccc([N+](=O)[O-])s2)c(=O)[nH]c1=O | 1 | 0 | 8 | 19* | -3 | 1 | 0 | -4
CC1CC(C)CN(C(=S)Nc2ccc(SC(F)F)cc2)C1 (centres undefined) | 6 | 0 | 20 | -1 | 0 | -2 | · | ·
Cc1ccc(CN2CCN(c3ccccn3)CC2)s1 | -2 | -1 | -26 | 49* | -7 | 0 | 0 | 103*
CCOC(=O)CCc1c(C)nc2cc(-c3ccc(F)cc3)[nH]n2c1=O | 6 | -1 | 24 | -1 | -2 | 0 | · | ·
O=C(N[C@@H](Cc1c[nH]c2ccccc12)C(=O)O)c1ccc(Cl)cc1 | 7 | -1 | 13 | -1 | -3 | 2 | · | ·
CCCC(=O)Nc1ccc(-c2csc(N/N=C\c3ccncc3)n2)cc1 | 2 | 0 | 10 | 6 | -13 | 1 | · | ·
CC(C)(C)S(=O)N1C[C@H]2CC(=O)C(CCO)=C2[C@@H]1CCO (some centres undefined) | · | · | · | · | · | 1 | · | ·
O=C(c1cc2ccccn2n1)N1CCN(c2ccccn2)CC1 | 19 | 0 | 7 | 17* | -3 | -1 | 0 | -4
CNc1cccnc1C=NNC(N)=S | · | 0 | · | 15* | -10 | 2 | -1 | -3
CCOC(=O)N1CCN(C(c2ccc(F)cc2)c2sc3nc(C)nn3c2O)CC1 (centres undefined) | 0 | 0 | 15 | 32* | -2 | 0 | -1 | -3
COc1ccc(NC(=O)N2CCC(C(=O)c3ccc4c(c3)OCCO4)CC2)cc1 | 2 | 0 | -1 | 17* | -4 | -1 | -1 | -4
Cc1cc(NS(=O)(=O)c2ccc(NC(=O)COc3ccccc3Cl)cc2)no1 | -1 | 1 | -23 | 0 | -3 | 0 | · | ·
CC(C)(C)c1csc(NC(=O)c2c(F)c(F)c(F)c(F)c2F)n1 | 2 | 0 | 12 | 17* | -4 | 1 | 0 | 15*
Cn1ncc(Br)c1NC(=O)Nc1ccccc1 | 2 | 0 | -9 | 14* | -1 | · | 1.0* | 8
O=S(=O)(N/N=C/c1c(F)cccc1Cl)c1ccccc1 | -2 | -1 | 13 | 7 | -3 | -2 | · | ·
Cc1cc([N+](=O)[O-])c2[nH]c(C(=O)N/N=C/c3ccccc3C(=O)O)c(-c3ccccc3)c2c1 | · | 0 | 22 | 18* | -3 | 0 | -1 | -2
COc1ccc(/C=N/NC(=O)c2ccccc2O)cc1Cn1cc([N+](=O)[O-])cn1 | 4 | 0 | 12 | 4 | -5 | 2 | · | ·
SMILES | AHR activator | TbMetRS inhib | AI-2 QS mod | HTR2A ag | bovine MsrA act | MsrA inh | OPRM1 ag | m5-HT2A ag conf
CCOC(=O)N1CCN(c2nc(C(F)(F)F)nc3c(C)cc(C)cc23)CC1 | -2 | -1 | 17 | 0 | -4 | -1 | · | ·
CCOC(=O)C1CCCN(S(=O)(=O)c2ccc(C)cc2)C1 (centres undefined) | -3 | -1 | -24 | 2 | -12 | -1 | · | ·
Cn1c(=O)c(-c2ccccc2N)nc2ccccc21 | 41 | 0 | 1 | 5 | -2 | 2 | · | ·
COc1ccc(NC(=O)CSc2nc3ccccc3nc2N2CCOCC2)c(OC)c1 | 2 | 0 | 7 | 16* | -4 | 1 | -1 | -5
Cc1cc(Cl)ccc1NC(=O)CN(C)C1=NS(=O)(=O)c2ccccc21 | 2 | 0 | · | 15* | -4 | 0 | 0 | 1
O=C(Nc1ccc(F)cc1)C(=O)C1C(=O)Nc2ccccc21 (centres undefined) | 13 | 0 | 24 | 0 | -4 | 1 | · | ·
CCN(CC(=O)Nc1c(F)cccc1F)C(=O)c1ccc(NC(=O)CC2SC(N3CCCC3)=NC2=O)cc1 (centres undefined) | -1 | 0 | 28 | 4 | 1 | 0 | · | ·
Cc1c(C(=O)Nc2ccc(S(=O)(=O)N3CCOCC3)cc2)cccc1[N+](=O)[O-] | 2 | -1 | -1 | 19* | -5 | 1 | 0 | 1
CC1=C(C(=O)N(C(C)C)C(C)C)CC(CC(=O)NCCN2CCOCC2)C(=O)N1CCC1=CCCCC1 (centres undefined) | · | 0 | · | 16* | -2 | 1 | 0 | -4
Oc1ccc(Cl)cc1CNCC1CCCCC1 | 2 | -1 | · | -7 | -11 | -1 | · | ·
COc1cc2[nH]c(=S)n(Cc3cccs3)c(=O)c2cc1OC | 17 | 1 | 8 | 19* | -2 | -1 | -1 | -2
O=C(CN1C(=O)NC(Cc2ccccc2)C1=O)Nc1ccccc1OC(F)F (centres undefined) | 1 | 0 | 25 | 18* | -5 | 0 | 0 | 0
COc1ccc2oc(-c3ccco3)cc(=O)c2c1 | -1 | 0 | 13 | 1 | -2 | 3 | · | ·
CCn1c2c(c3cc(Cl)ccc31)CCCC2=O | 4 | 0 | 9 | -1 | -2 | 1 | · | ·
C[C@H](CO)N1C[C@H](C)[C@@H](CN(C)C(=O)Nc2ccc3c(c2)OCO3)Oc2c(NC(=O)Nc3ccc4c(c3)OCO4)cccc2C1=O | 3 | 0 | · | 3 | -1 | -1 | · | ·
Cn1c(Nc2ccc(Cl)cc2F)nc2cc(-c3ccccc3)sc2c1=O | · | 0 | · | 5 | -6 | -1 | · | ·
